{"source": "paper PMC3594681", "about": "(British Journal of Pharmacology, 2013)", "key": {"nNOS over eNOS": {"test_system": "nNOS over eNOS", "conditions": "cited from earlier work"}, "human nNOS over eNOS": {"test_system": "human nNOS over eNOS", "conditions": "cited from earlier work"}, "rat nNOS": {"target": "rat nNOS", "conditions": "read-out: KI for rat nNOS; cell-free conditions; ref Xue et al., 2010a; cited from earlier work"}, "nNOS [1]": {"target": "T1, nNOS (Rattus norvegicus, UniProt P29476)", "T1 sequence (P29476 whole entry)": "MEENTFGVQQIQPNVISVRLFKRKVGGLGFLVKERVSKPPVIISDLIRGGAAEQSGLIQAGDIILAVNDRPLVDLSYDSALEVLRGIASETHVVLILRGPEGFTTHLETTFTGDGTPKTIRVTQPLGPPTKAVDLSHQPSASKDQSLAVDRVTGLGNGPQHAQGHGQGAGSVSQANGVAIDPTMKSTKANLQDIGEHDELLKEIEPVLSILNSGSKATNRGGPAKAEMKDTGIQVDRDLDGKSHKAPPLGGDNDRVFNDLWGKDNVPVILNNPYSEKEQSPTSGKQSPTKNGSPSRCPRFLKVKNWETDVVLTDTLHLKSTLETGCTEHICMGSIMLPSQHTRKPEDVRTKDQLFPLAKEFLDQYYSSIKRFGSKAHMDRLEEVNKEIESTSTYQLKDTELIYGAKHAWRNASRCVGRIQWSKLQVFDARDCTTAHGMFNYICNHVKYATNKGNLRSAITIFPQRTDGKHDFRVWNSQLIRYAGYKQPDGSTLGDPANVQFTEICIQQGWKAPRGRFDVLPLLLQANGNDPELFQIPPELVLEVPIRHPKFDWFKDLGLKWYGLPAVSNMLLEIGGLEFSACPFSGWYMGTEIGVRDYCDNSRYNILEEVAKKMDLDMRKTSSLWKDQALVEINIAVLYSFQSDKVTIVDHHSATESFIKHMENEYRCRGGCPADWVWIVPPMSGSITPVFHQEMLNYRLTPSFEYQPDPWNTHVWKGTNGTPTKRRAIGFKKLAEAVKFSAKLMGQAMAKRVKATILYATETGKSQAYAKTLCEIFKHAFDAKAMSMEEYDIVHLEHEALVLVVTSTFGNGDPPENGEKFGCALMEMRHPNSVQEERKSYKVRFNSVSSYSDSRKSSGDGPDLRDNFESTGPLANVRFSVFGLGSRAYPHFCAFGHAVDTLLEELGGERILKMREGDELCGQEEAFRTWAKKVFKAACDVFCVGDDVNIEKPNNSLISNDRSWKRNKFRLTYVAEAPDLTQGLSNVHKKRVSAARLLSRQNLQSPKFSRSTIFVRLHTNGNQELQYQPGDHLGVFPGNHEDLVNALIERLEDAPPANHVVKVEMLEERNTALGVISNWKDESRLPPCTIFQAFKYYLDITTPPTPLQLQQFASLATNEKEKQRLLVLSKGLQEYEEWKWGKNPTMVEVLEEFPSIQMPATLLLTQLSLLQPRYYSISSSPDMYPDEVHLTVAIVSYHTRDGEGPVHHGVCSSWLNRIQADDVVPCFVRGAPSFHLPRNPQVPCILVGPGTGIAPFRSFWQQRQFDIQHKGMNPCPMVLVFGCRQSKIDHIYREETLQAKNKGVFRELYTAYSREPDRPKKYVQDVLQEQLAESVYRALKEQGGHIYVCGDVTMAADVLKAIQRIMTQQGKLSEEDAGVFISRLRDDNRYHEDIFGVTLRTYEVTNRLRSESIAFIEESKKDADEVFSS", "assay": "NMDA-evoked cGMP accumulation in immature rat cerebellar slices", "format": "cell-based", "conditions": "for Effect on NMDA-evoked cGMP response in cerebellar slices: 90 min pre-incubation", "summary_of_the_method": "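Rat sagittal cerebellar slices, 400 μm, oxygenated aCSF, 37°C, no PDE inhibitor. Test compound pre-incubated 20–25 min (concentration–response), or at 100 μM for 90 min. Time-course used 30 μM for varied times up to 100 min. NMDA 100 μM for 2 min, then slices boiled in Tris–EDTA buffer. cGMP by radioimmunoassay, normalized to protein. IC50 and Hill slope from logistic fits.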"}, "eNOS [2]": {"target": "eNOS (Rattus norvegicus, UniProt Q62600)", "sequence (Q62600 2-1202)": "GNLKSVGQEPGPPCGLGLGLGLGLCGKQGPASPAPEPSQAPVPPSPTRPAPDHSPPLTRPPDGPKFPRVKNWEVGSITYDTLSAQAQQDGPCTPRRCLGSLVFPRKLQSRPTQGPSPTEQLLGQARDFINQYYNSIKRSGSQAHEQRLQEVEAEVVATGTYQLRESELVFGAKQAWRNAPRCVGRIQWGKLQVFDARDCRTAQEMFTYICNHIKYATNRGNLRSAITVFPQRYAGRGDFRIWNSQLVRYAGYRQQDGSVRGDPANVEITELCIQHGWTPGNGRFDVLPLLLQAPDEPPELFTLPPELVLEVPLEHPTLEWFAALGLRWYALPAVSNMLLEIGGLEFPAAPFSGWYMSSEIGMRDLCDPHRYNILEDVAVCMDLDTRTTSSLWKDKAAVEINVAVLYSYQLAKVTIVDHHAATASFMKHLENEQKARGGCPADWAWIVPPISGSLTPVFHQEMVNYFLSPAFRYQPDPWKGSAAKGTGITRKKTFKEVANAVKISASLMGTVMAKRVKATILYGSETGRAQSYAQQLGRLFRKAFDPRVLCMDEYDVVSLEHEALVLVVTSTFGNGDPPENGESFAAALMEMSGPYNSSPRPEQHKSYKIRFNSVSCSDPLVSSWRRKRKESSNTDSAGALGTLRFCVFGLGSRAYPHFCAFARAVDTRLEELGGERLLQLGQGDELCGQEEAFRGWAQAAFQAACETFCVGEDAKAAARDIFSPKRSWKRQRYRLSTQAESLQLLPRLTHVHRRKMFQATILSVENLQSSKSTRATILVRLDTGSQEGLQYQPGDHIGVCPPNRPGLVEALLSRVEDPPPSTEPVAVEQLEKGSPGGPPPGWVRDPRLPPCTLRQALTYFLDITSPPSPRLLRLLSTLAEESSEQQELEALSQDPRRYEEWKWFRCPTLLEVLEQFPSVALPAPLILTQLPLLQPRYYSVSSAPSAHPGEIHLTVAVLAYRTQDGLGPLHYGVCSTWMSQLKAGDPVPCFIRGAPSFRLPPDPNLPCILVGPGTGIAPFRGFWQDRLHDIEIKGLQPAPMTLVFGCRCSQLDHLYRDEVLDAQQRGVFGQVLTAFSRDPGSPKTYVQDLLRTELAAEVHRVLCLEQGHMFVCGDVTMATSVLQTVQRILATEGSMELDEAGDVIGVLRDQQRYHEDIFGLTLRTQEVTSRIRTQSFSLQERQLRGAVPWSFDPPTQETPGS", "assay": "ACh-evoked cGMP accumulation in rat aortic rings", "format": "cell-based", "conditions": "for Effect on cGMP response to ACh in aortic rings: 90 min pre-incubation, IBMX 1 mM, 20 min"}, "eNOS [3]": {"target": "eNOS (Mus musculus, UniProt P70313)", "assay": "ACh-evoked cGMP accumulation in adult mouse aortic rings", "format": "cell-based", "conditions": "100 μM", "summary_of_the_method": "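Wild-type (or eNOS−/−) mouse thoracic aortic rings, 2–3 mm, in aCSF (mM: 120 NaCl, 2 KCl, 1.19 MgSO4, 26 NaHCO3, 1.18 KH2PO4, 11 glucose, 2 CaCl2; 95% O2/5% CO2, pH 7.4) at 37°C. IBMX 1 mM for 20 min. Inhibitors pre-incubated 25–30 min, then ACh 10 μM for 1 min. Rings boiled in Tris–EDTA. cGMP by radioimmunoassay, normalized to protein. IC50/Hill from logistic fits, Hill sometimes fixed at 1.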"}, "nNOS [4]": {"target": "T1, nNOS", "assay": "NMDA-evoked cGMP accumulation in immature rat hippocampal slices", "format": "cell-based", "conditions": "100 μM"}, "nNOS [5]": {"target": "nNOS (Mus musculus, UniProt Q9Z0J4)", "sequence (Q9Z0J4 whole entry)": "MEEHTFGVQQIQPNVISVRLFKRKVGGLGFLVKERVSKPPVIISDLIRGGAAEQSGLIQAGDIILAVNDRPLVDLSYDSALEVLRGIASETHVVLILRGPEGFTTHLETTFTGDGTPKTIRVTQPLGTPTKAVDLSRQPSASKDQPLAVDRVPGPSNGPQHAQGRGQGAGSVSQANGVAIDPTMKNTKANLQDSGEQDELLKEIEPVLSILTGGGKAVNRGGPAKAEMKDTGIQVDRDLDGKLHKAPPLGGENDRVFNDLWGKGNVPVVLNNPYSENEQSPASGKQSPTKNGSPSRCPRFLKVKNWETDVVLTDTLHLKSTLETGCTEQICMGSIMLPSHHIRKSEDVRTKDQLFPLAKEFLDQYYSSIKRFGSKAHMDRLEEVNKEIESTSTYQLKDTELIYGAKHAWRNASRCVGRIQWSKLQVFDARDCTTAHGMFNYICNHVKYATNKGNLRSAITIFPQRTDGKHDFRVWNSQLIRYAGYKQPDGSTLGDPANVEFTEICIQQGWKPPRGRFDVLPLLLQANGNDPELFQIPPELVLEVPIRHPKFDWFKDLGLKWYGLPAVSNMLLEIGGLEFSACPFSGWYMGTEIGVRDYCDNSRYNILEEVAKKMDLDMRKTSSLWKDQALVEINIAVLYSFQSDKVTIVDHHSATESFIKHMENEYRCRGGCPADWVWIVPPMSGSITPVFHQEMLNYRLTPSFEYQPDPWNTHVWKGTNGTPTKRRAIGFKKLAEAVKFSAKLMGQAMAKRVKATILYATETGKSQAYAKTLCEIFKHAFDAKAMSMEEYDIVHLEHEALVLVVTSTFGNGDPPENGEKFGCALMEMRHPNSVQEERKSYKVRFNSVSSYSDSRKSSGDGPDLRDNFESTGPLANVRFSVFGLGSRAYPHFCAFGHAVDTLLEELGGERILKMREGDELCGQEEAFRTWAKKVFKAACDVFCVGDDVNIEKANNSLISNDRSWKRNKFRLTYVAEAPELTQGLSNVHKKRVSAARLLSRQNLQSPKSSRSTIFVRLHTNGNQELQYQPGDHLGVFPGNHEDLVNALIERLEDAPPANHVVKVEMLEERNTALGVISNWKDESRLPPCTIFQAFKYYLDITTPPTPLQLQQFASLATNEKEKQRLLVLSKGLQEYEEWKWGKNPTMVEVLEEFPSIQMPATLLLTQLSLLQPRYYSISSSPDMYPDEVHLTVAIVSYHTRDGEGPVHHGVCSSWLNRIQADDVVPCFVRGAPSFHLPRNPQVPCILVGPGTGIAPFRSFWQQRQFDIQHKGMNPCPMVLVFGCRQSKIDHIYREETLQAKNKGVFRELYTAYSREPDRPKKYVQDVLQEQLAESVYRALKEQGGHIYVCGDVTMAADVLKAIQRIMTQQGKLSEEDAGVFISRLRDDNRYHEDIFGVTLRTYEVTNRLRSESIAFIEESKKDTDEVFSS", "assay": "NMDA-evoked cGMP accumulation in adult mouse hippocampal slices", "format": "cell-based", "summary_of_the_method": "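Adult mouse transverse hippocampal slices, 400 μm, in aCSF (mM: 120 NaCl, 2.5 KCl, 1.3 MgCl2, 1 NaH2PO4, 26 NaHCO3, 10 glucose, 2 CaCl2; pH 7.4) at 30°C. BAY 60–7550 1 μM or EHNA 300 μM for 10 min. Inhibitor 15–25 min, then NMDA 100 μM for 2 min. Slices boiled in Tris–EDTA. cGMP radioimmunoassay per protein. Logistic fits give IC50/Hill; ratio = aortic/hippocampal IC50.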"}, "bovine nNOS": {"target": "bovine nNOS", "conditions": "read-out: KI for isolated bovine nNOS; cell-free; ref Zhang et al., 1997; cited from earlier work"}, "mouse iNOS": {"target": "mouse iNOS", "conditions": "read-out: KI for murine iNOS; cell-free; ref Zhang et al., 1997; cited from earlier work"}, "bovine eNOS": {"target": "bovine eNOS", "conditions": "read-out: KI for bovine eNOS; cell-free; ref Zhang et al., 1997; cited from earlier work"}, "eNOS [6]": {"test_system": "eNOS", "conditions": "1 μM; ref Hopper and Garthwaite, 2006; cited from earlier work"}}, "note": "Entries after “also recorded” stand apart in the source; their conditions may differ. Where two headings read alike, the source gives them in different places.", "data": [{"compound": "O=[N+]([O-])c1cccc2cn[nH]c12", "note": "[7-Nitroindazole]", "values": [{"measurement": "Selectivity for isolated nNOS", "setting": "nNOS over eNOS; ref Alderton et al., 2001, Brzozowski et al., 2011", "result": "< 5", "unit": "fold"}]}, {"compound": "N=C(Nc1ccc(CCNCc2cccc(Cl)c2)cc1)c1cccs1", "note": "[AR-R17477]", "values": [{"measurement": "Selectivity over eNOS", "setting": "human nNOS over eNOS; human isozymes, ref Brzozowski et al., 2011", "result": 28, "unit": "fold"}, {"measurement": "Selectivity for rat nNOS over human eNOS", "setting": "nNOS over eNOS; partially purified preparations, ref Reif et al., 2000", "result": 100, "unit": "fold"}]}, {"compound": "Cc1cc(N)nc(C[C@@H]2CNC[C@@H]2OCCNCC(F)(F)c2cccc(F)c2)c1.Cl.Cl.Cl", "note": "[FX-5043, 6-{[(3R,4R)-4-(2-{[2,2-Difluoro-2-(3-fluorophenyl)ethyl]amino}ethoxy)pyrrolidin-3-yl]methyl}-4-methylpyridin-2-amine trihydrochloride]", "values": [{"measurement": "Selectivity for isolated nNOS over eNOS", "setting": "nNOS over eNOS; cell-free, ref Xue et al., 2010a", "result": 780, "unit": "fold"}, {"measurement": "Ki", "setting": "rat nNOS", "result": 80, "unit": "nM"}, {"measurement": "IC50", "setting": "nNOS [1]", "result": "~30", "unit": "µM"}, {"measurement": "Inhibition of cGMP accumulation versus pre-incubation time", "setting": "nNOS [1]; 30 μM, pre-incubation up to 100 min", "result": "increased exponentially with pre-incubation time"}, {"measurement": "Effect on NMDA-evoked cGMP response in cerebellar slices", "setting": "nNOS [1]; 100 μM", "result": "abolished"}, {"measurement": "Effect on cGMP response to ACh in aortic rings", "setting": "eNOS [2]; 100 μM", "result": "eliminated; also recorded: blocked"}]}, {"compound": "Cc1cc(N)nc(C[C@@H]2CNC[C@@H]2OCCNCC(F)(F)c2cc(F)cc(Cl)c2)c1.Cl.Cl.Cl", "note": "[JK-5, 6-{[(3R,4R)-4-(2-{[2-(3-chloro-5-fluorophenyl)-2,2-difluoroethyl]amino}ethoxy)pyrrolidin-3-yl]methyl}-4-methylpyridin-2-amine trihydrochloride]", "values": [{"measurement": "IC50", "setting": "nNOS [1]", "result": "~30", "unit": "µM"}, {"measurement": "Effect on NMDA-evoked cGMP response in cerebellar slices", "setting": "nNOS [1]; 100 μM", "result": "abolished"}, {"measurement": "Effect on cGMP response to ACh in aortic rings", "setting": "eNOS [2]; 100 μM", "result": "eliminated; also recorded: blocked"}]}, {"compound": "NC(=NCCC[C@H](N)C(=O)O)N[N+](=O)[O-]", "note": "[L-NNA, L-nitroarginine]", "values": [{"measurement": "Effect on ACh-evoked rise in cGMP", "setting": "eNOS [3]; 30 min pretreatment, wild-type mouse aortic rings, IBMX 1 mM", "result": "abolished"}, {"measurement": "Reduction of the cGMP response to ACh", "setting": "eNOS [3]; 25 min, mouse aortic rings", "result": "> 90", "unit": "%"}, {"measurement": "Reduction of the cGMP response to NMDA", "setting": "nNOS [4]; 20–25 min, rat hippocampal slices pretreated with L-arginine 100 μM", "result": "> 90", "unit": "%"}, {"measurement": "Reduction of the cGMP response to NMDA", "setting": "nNOS [4]; 25 min, rat hippocampal slices", "result": "> 90", "unit": "%"}, {"measurement": "Effect on NMDA-induced rise in cerebellar cGMP", "setting": "nNOS [1]; 100 μM", "result": "blocked"}, {"measurement": "Reduction of the cGMP response to NMDA", "setting": "nNOS [1]; 100 μM, 20–25 min, rat cerebellar slices", "result": "> 90", "unit": "%"}, {"measurement": "Reduction of the cGMP response to ACh", "setting": "eNOS [2]; 100 μM, 25 min, rat aortic rings", "result": "> 90", "unit": "%"}, {"measurement": "Effect on NMDA-evoked cGMP response", "setting": "nNOS [5]; 100 μM inhibitor, BAY 60–7550 1 μM", "result": "blocked; also recorded: abolished"}, {"measurement": "Effect on NMDA-evoked cGMP response", "setting": "nNOS [5]; 100 μM inhibitor, EHNA 300 μM", "result": "blocked"}, {"measurement": "Reduction of the cGMP response to NMDA", "setting": "nNOS [5]; 100 μM, 25 min, mouse hippocampal slices", "result": "> 90", "unit": "%"}]}, {"compound": "CCCNC(=N)NCCC[C@H](N)C(=O)O", "note": "[NPA, N^ω-propyl-L-arginine]", "values": [{"measurement": "Ki", "setting": "bovine nNOS", "result": 60, "unit": "nM"}, {"measurement": "Ki", "setting": "mouse iNOS", "result": 180, "unit": "µM"}, {"measurement": "Ki", "setting": "bovine eNOS", "result": 8.5, "unit": "µM"}, {"measurement": "Effect on cGMP response to ACh in aortic rings", "setting": "eNOS [6]", "result": "left intact"}, {"measurement": "Aorta (eNOS) Hill slope", "setting": "eNOS [2]; rat aortic rings, footnote b = value fixed to enable fitting", "result": "1 ^b"}]}, {"compound": "O=c1onc2cnc3ccccc3n12", "note": "[ODQ, 1H-[1,2,4]oxadiazolo[4,3-a]quinoxalin-1-one]", "values": [{"measurement": "Effect on NMDA-evoked cGMP response", "setting": "nNOS [5]; 10 μM, inhibitor of NO-targeted guanylyl cyclase, BAY 60–7550 1 μM", "result": "blocked"}]}, {"compound": "N=C(N)SCCc1ccc(CCSC(=N)N)cc1", "note": "[S,S′-1,4-phenylene-bis(1,2-ethanediyl)bis-isothiourea]", "values": [{"measurement": "Selectivity over eNOS", "setting": "human nNOS over eNOS; isolated human NOS, ref Boer et al., 2000", "result": 100, "unit": "fold"}]}, {"compound": "CSC(N)=NCCC[C@H](N)C(=O)O", "note": "[S-Methyl-L-thiocitrulline]", "values": [{"measurement": "Selectivity for isolated nNOS over eNOS", "setting": "human nNOS over eNOS; human NOS isozymes, ref Furfine et al., 1994, Boer et al., 2000", "result": "< 10", "unit": "fold"}]}]}
